# ChEMBL document CHEMBL5303300, “EUbOPEN Chemogenomics Library - Multiplex” (2023)
# Values joined by “and” are separate entries in the source; they are usually repeats but may differ in a detail not shown here. Equal entries are not always repeated.
# System: U2OS
# Assay: Multiplex assay against U2OS
# Assay type: toxicity, cell-based
# Settings: human, number of replicates 2
# Summary of the method: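 Live cells were stained at seeding with Hoechst33342, BioTracker Green Microtubule Cytoskeleton Dye, MitoTracker Red and Annexin V Alexa Fluor 680. Following compound addition, they were imaged on a CQ1 microscope at 37°C and 5% CO2 and gated by CellPathfinder machine learning into Hoechst high-intensity objects or normal cells, with normal cells split into healthy, pyknosed or fragmented nuclei and pyknosed cells into mitotic or apoptotic. Tubulin, mitochondrial-mass and membrane-permeability phenotypes are per cents of healthy-nucleus cells.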
# [1] = 12 h, 1 µM, compound concentration 1 uM
# [2] = 12 h, 10 µM, compound concentration 10 uM
# [3] = 24 h, 1 µM, compound concentration 1 uM
# [4] = 24 h, 10 µM, compound concentration 10 uM
# [5] = 48 h, 1 µM, compound concentration 1 uM
# [6] = 48 h, 10 µM, compound concentration 10 uM
compound,measurement,setting,value
CC(C)S(=O)(=O)c1ccccc1Nc1nc(N[C@@H]2CCCN(CCCCCCCNC(=O)COc3cccc4c3C(=O)N(C3CCC(=O)N(C)C3=O)C4=O)C2)ncc1Cl (some centres undefined),Population Apoptotic (%),[1],93% and 83%
same,Population Healthy Nuclei (%),[1],34% and 71%
same,Population Hoechst High Intensity Objects (%),[1],0%
same,Population Mitochondria Different-Phenotype (%),[1],8% and 7%
same,Population Mitotic Cells (%),[1],6% and 16%
same,Population Normal (%),[1],100%
same,Population Pyknosed Nuclei (%),[1],22% and 23%
same,Population Tubulin-Different-Phenotype (%),[1],69% and 61%
same,Total Cell Count,[1],66 and 157
same,Population Apoptotic (%),[2],85% and 77%
same,Population Healthy Nuclei (%),[2],48% and 56%
same,Population Hoechst High Intensity Objects (%),[2],0% and 1%
same,Population Membrane Permeable-Phenotype (%),[2],80% and 93%
same,Population Mitochondria Different-Phenotype (%),[2],66% and 54%
same,Population Mitotic Cells (%),[2],14% and 22%
same,Population Normal (%),[2],100% and 98%
same,Population Pyknosed Nuclei (%),[2],22% and 37%
same,Population Tubulin-Different-Phenotype (%),[2],100%
same,Population Apoptotic (%),[3],85% and 89%
same,Population Fragmented Nuclei (%),[3],26% and 13%
same,Population Healthy Nuclei (%),[3],29% and 51%
same,Population Hoechst High Intensity Objects (%),[3],1% and 0%
same,Population Membrane Permeable-Phenotype (%),[3],0% and 6%
same,Population Mitochondria Different-Phenotype (%),[3],0% and 4%
same,Population Mitotic Cells (%),[3],14% and 10%
same,Population Normal (%),[3],98% and 100%
same,Population Pyknosed Nuclei (%),[3],44% and 34%
same,Population Tubulin-Different-Phenotype (%),[3],77% and 84%
same,Total Cell Count,[3],62 and 166
same,Population Apoptotic (%),[4],85% and 93%
same,Population Fragmented Nuclei (%),[4],8% and 12%
same,Population Hoechst High Intensity Objects (%),[4],0% and 1%
same,Population Membrane Permeable-Phenotype (%),[4],50% and 40%
same,Population Mitochondria Different-Phenotype (%),[4],50% and 64%
same,Population Mitotic Cells (%),[4],14% and 6%
same,Population Normal (%),[4],100% and 98%
same,Population Pyknosed Nuclei (%),[4],84% and 57%
same,Population Tubulin-Different-Phenotype (%),[4],100% and 68%
same,Population Apoptotic (%),[5],89% and 93%
same,Population Fragmented Nuclei (%),[5],19% and 13%
same,Population Healthy Nuclei (%),[5],29% and 44%
same,Population Hoechst High Intensity Objects (%),[5],0%
same,Population Membrane Permeable-Phenotype (%),[5],5% and 9%
same,Population Mitochondria Different-Phenotype (%),[5],0% and 5%
same,Population Mitotic Cells (%),[5],10% and 6%
same,Population Normal (%),[5],100% and 99%
same,Population Pyknosed Nuclei (%),[5],50% and 41%
same,Population Tubulin-Different-Phenotype (%),[5],70% and 87%
same,Population Apoptotic (%),[6],100% and 94%
same,Population Fragmented Nuclei (%),[6],9% and 10%
same,Population Healthy Nuclei (%),[6],18% and 14%
same,Population Hoechst High Intensity Objects (%),[6],4% and 3%
same,Population Membrane Permeable-Phenotype (%),[6],75% and 62%
same,Population Mitochondria Different-Phenotype (%),[6],100% and 53%
same,Population Mitotic Cells (%),[6],0% and 5%
same,Population Normal (%),[6],95% and 96%
same,Population Pyknosed Nuclei (%),[6],72% and 75%
same,Population Tubulin-Different-Phenotype (%),[6],75% and 96%
CS(=O)(=O)c1ccc(C(=O)Nc2cc(F)cc(COc3ccc(Br)cc3CN3CC[C@H](O)C3)c2)c(Cl)c1.O=CO,Population Healthy Nuclei (%),[1],64% and 82%
same,Population Hoechst High Intensity Objects (%),[1],0%
same,Population Mitotic Cells (%),[1],20% and 12%
same,Population Pyknosed Nuclei (%),[1],8% and 13%
same,Population Healthy Nuclei (%),[2],31% and 70%
same,Population Hoechst High Intensity Objects (%),[2],0%
same,Population Mitotic Cells (%),[2],44% and 57%
same,Population Pyknosed Nuclei (%),[2],21% and 25%
same,Population Healthy Nuclei (%),[3],82% and 53%
same,Population Hoechst High Intensity Objects (%),[3],0%
same,Population Mitotic Cells (%),[3],21% and 46%
same,Population Pyknosed Nuclei (%),[3],15% and 20%
same,Population Healthy Nuclei (%),[4],32% and 68%
same,Population Hoechst High Intensity Objects (%),[4],0%
same,Population Mitotic Cells (%),[4],20% and 26%
same,Population Pyknosed Nuclei (%),[4],25% and 28%
same,Population Healthy Nuclei (%),[5],57% and 85%
same,Population Hoechst High Intensity Objects (%),[5],0%
same,Population Mitotic Cells (%),[5],11% and 15%
same,Population Pyknosed Nuclei (%),[5],18%
same,Population Healthy Nuclei (%),[6],19% and 52%
same,Population Hoechst High Intensity Objects (%),[6],0%
same,Population Mitotic Cells (%),[6],12% and 9%
same,Population Pyknosed Nuclei (%),[6],44% and 38%
CN(C)C/C=C/C(=O)Nc1ccc(C(=O)Nc2cccc(Nc3ncc(Cl)c(-c4c[nH]c5ccccc45)n3)c2)cc1,Population Apoptotic (%),[1],81% and 93%
same,Population Fragmented Nuclei (%),[1],12% and 3%
same,Population Healthy Nuclei (%),[1],53% and 73%
same,Population Hoechst High Intensity Objects (%),[1],0%
same,Population Membrane Permeable-Phenotype (%),[1],0% and 2%
same,Population Mitochondria Different-Phenotype (%),[1],0% and 4%
same,Population Mitotic Cells (%),[1],18% and 6%
same,Population Normal (%),[1],100%
same,Population Pyknosed Nuclei (%),[1],34% and 22%
same,Population Tubulin-Different-Phenotype (%),[1],64% and 72%
same,Population Apoptotic (%),[2],96% and 89%
same,Population Fragmented Nuclei (%),[2],17% and 9%
same,Population Healthy Nuclei (%),[2],35% and 56%
same,Population Hoechst High Intensity Objects (%),[2],0%
same,Population Membrane Permeable-Phenotype (%),[2],18% and 17%
same,Population Mitochondria Different-Phenotype (%),[2],4% and 11%
same,Population Mitotic Cells (%),[2],3% and 10%
same,Population Normal (%),[2],100%
same,Population Pyknosed Nuclei (%),[2],46% and 34%
same,Population Tubulin-Different-Phenotype (%),[2],40% and 48%
same,Population Apoptotic (%),[3],83% and 94%
same,Population Fragmented Nuclei (%),[3],17% and 9%
same,Population Healthy Nuclei (%),[3],31% and 40%
same,Population Hoechst High Intensity Objects (%),[3],0% and 1%
same,Population Mitochondria Different-Phenotype (%),[3],27% and 12%
same,Population Normal (%),[3],100% and 98%
same,Population Pyknosed Nuclei (%),[3],51% and 50%
same,Population Tubulin-Different-Phenotype (%),[3],100% and 77%
same,Population Apoptotic (%),[4],92% and 98%
same,Population Fragmented Nuclei (%),[4],21% and 11%
same,Population Healthy Nuclei (%),[4],18% and 31%
same,Population Hoechst High Intensity Objects (%),[4],0% and 1%
same,Population Membrane Permeable-Phenotype (%),[4],46% and 27%
same,Population Mitochondria Different-Phenotype (%),[4],23% and 31%
same,Population Mitotic Cells (%),[4],7% and 1%
same,Population Normal (%),[4],100% and 98%
same,Population Pyknosed Nuclei (%),[4],59% and 57%
same,Population Tubulin-Different-Phenotype (%),[4],61% and 54%
same,Population Apoptotic (%),[5],84% and 96%
same,Population Fragmented Nuclei (%),[5],17% and 10%
same,Population Healthy Nuclei (%),[5],14% and 18%
same,Population Hoechst High Intensity Objects (%),[5],0% and 2%
same,Population Membrane Permeable-Phenotype (%),[5],50% and 44%
same,Population Mitochondria Different-Phenotype (%),[5],50% and 48%
same,Population Normal (%),[5],100% and 97%
same,Population Pyknosed Nuclei (%),[5],67% and 70%
same,Population Tubulin-Different-Phenotype (%),[5],100% and 88%
same,Population Apoptotic (%),[6],99% and 95%
same,Population Fragmented Nuclei (%),[6],7% and 19%
same,Population Hoechst High Intensity Objects (%),[6],3% and 0%
same,Population Mitochondria Different-Phenotype (%),[6],67% and 100%
same,Population Mitotic Cells (%),[6],0% and 4%
same,Population Normal (%),[6],96% and 100%
same,Population Pyknosed Nuclei (%),[6],79% and 78%
same,Population Tubulin-Different-Phenotype (%),[6],89% and 100%
CCCCOc1c(C(=O)c2c(F)cc(C)cc2F)c[nH]c2nncc1-2,Population Apoptotic (%),[1],54% and 60%
same,Population Healthy Nuclei (%),[1],52% and 86%
same,Population Hoechst High Intensity Objects (%),[1],0%
same,Population Membrane Permeable-Phenotype (%),[1],0% and 3%
same,Population Mitochondria Different-Phenotype (%),[1],0% and 1%
same,Population Mitotic Cells (%),[1],45% and 40%
same,Population Normal (%),[1],100%
same,Population Pyknosed Nuclei (%),[1],20% and 9%
same,Population Tubulin-Different-Phenotype (%),[1],89% and 86%
same,Population Apoptotic (%),[2],42% and 84%
same,Population Fragmented Nuclei (%),[2],19% and 8%
same,Population Healthy Nuclei (%),[2],29% and 79%
same,Population Hoechst High Intensity Objects (%),[2],0%
same,Population Membrane Permeable-Phenotype (%),[2],2% and 1%
same,Population Mitochondria Different-Phenotype (%),[2],0%
same,Population Normal (%),[2],100%
same,Population Tubulin-Different-Phenotype (%),[2],73% and 91%
same,Total Cell Count,[2],143 and 207
same,Population Apoptotic (%),[3],46% and 62%
same,Population Fragmented Nuclei (%),[3],10% and 5%
same,Population Healthy Nuclei (%),[3],52% and 82%
same,Population Hoechst High Intensity Objects (%),[3],0%
same,Population Membrane Permeable-Phenotype (%),[3],0% and 1%
same,Population Mitochondria Different-Phenotype (%),[3],0%
same,Population Mitotic Cells (%),[3],53% and 37%
same,Population Normal (%),[3],100%
same,Population Tubulin-Different-Phenotype (%),[3],76% and 79%
same,Population Apoptotic (%),[4],41% and 66%
same,Population Hoechst High Intensity Objects (%),[4],1% and 0%
same,Population Membrane Permeable-Phenotype (%),[4],6% and 2%
same,Population Mitochondria Different-Phenotype (%),[4],0%
same,Population Mitotic Cells (%),[4],58% and 33%
same,Population Normal (%),[4],98% and 100%
same,Population Tubulin-Different-Phenotype (%),[4],81% and 86%
same,Total Cell Count,[4],187 and 205
same,Population Apoptotic (%),[5],37% and 67%
same,Population Fragmented Nuclei (%),[5],5% and 4%
same,Population Healthy Nuclei (%),[5],71% and 88%
same,Population Hoechst High Intensity Objects (%),[5],0%
same,Population Membrane Permeable-Phenotype (%),[5],4% and 2%
same,Population Mitochondria Different-Phenotype (%),[5],4% and 1%
same,Population Mitotic Cells (%),[5],62% and 32%
same,Population Normal (%),[5],100% and 99%
same,Population Tubulin-Different-Phenotype (%),[5],77% and 74%
same,Population Apoptotic (%),[6],35% and 75%
same,Population Hoechst High Intensity Objects (%),[6],0%
same,Population Membrane Permeable-Phenotype (%),[6],7% and 4%
same,Population Mitochondria Different-Phenotype (%),[6],0%
same,Population Mitotic Cells (%),[6],64% and 24%
same,Population Normal (%),[6],100%
same,Population Tubulin-Different-Phenotype (%),[6],73% and 77%
same,Total Cell Count,[6],291 and 241
